Measurements of several laboratories.
Lines come from different studies, so protocols differ.
Target: Beta-adrenergic receptor kinase 1 (GRK2, Homo sapiens, UniProt P25098)
One construct used (P25098 1-689): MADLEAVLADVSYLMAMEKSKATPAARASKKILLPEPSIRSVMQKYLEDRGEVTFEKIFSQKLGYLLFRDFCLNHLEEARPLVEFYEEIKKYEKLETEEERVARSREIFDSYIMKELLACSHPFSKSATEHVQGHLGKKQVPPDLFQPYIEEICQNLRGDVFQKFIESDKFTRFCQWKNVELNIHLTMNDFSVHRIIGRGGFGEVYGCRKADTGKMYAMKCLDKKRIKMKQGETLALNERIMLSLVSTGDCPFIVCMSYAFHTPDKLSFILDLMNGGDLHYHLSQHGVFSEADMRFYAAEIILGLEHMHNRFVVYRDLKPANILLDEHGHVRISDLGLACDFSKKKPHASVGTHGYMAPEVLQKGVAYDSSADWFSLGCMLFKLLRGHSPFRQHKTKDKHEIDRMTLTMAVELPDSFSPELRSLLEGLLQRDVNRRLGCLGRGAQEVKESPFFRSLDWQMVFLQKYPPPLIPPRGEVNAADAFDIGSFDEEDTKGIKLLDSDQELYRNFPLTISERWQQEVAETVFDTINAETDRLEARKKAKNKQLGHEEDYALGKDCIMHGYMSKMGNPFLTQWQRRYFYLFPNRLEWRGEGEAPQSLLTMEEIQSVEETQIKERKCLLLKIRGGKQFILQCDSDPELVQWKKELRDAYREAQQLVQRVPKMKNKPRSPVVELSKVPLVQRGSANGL

Compound | assay | setting | quantity | result
CCc1ccccc1C(=O)Nc1n[nH]c2c(C)c(F)c(C3C(C#N)=C(C)N(C)C(C)=C3C#N)cc12 | cell-free assay, competition with immobilised ligand | 1 µM | remaining binding | 100%
Nc1ncnc2occ(-c3ccc(NC(=O)Nc4cc(C(F)(F)F)ccc4F)cc3)c12 | cell-free assay, inhibitor | 20 µM | remaining signal | 81%
Cc1ccc(C(=O)NCc2ccsc2)cc1C#Cc1cn(C(C)C)c2ncnc(N)c12 | enzyme activity, inhibitor | 1 µM | activity vs control | 101%
COc1cccc2c(NCc3ccccc3)nc(-n3c(N)nc4ccccc43)nc12 | target engagement in cells, inhibitor, chemoproteomics | 20 mM | inhibition | -14.5%
Cc1ccc(C(=O)Nc2ccc(CN3CCN(C)CC3)c(C(F)(F)F)c2)cc1C#Cc1cnc2cccnn12 | enzyme activity, inhibitor | 23.5 nM | remaining activity | 77%
COc1cc2ncnc(Nc3ccc(Oc4ccccc4)cc3C)c2cc1OC | enzyme activity, inhibitor | 1 µM | inhibition | -1%
N[C@H]1CCN(c2nccc(-c3cnn4ncccc34)n2)C1 | binding, competition with immobilised ligand | 1 µM | remaining binding | 80%
O=C(Nc1cccnn1)N1CC(C/C=C/c2cncc(Oc3ccc(C(F)(F)F)cn3)n2)C1 | cell-free assay, competition with immobilised ligand | 1 µM | remaining binding | 96%
CN1CC(Oc2cnc(C#N)cc2-c2ccn3nc(NC(=O)C4CC4)cc3c2)C1 | enzyme activity, inhibitor | 1 µM | inhibition | 5%
O=C(Nc1cnn(-c2csc(C(=O)NC3COC3)c2)c1)Nc1ccccc1Cl | enzyme activity, inhibitor | 5 µM | remaining activity | 96.1%
Cc1noc([C@H]2C[C@@H](c3ccc(C(F)(F)F)cc3)CN(C(=O)N3CCS(=O)(=O)C3)C2)n1 | cell-free assay, competition with immobilised ligand | 1 µM | remaining binding | 83%
O=C1Nc2ccc(Cl)cc2C1=Cc1cc(Cl)c(O)c(Cl)c1 | cell-free assay | 0.5 µM | remaining signal | 93.4%
CC(C)(C)c1nc2c(s1)c1nc(N)ncc1c1ccc(NS(=O)(=O)c3c(F)cccc3F)c(F)c12 | enzyme activity, inhibitor, radiometric | 1 µM | remaining activity | 90%
CCCS(=O)(=O)Nc1ccc(F)c(C(=O)c2c[nH]c3ncc(-c4ccc(Cl)cc4)cc23)c1F | enzyme activity, inhibitor | 1 µM | inhibition | < 20%
N#CCCc1ccc2c(c1)-c1[nH]c3ccc([N+](=O)[O-])cc3c1CC(=O)N2 | cell-free assay | 0.5 µM | remaining signal | 96.4%
O=C(NC[C@@H]1[C@H]2CN(C(=O)OCc3cc(C(F)(F)F)cc(C(F)(F)F)c3)C[C@@H]12)c1ccc2[nH]nnc2c1 | cell-free assay, competition with immobilised ligand | 1 µM | remaining binding | 71%
